Active and inactive are the calls of the source. The rule behind the calls is not given here.
Legend:
HT-29 [1] = experiment: Cytotoxicity against human HT-29 cells after 96 hrs by MTT assay; format: functional, cell-based; settings: HT-29, 96 h
Summary of the method: (§1)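 Cells were grown in RPMI 1640 with 1 mM sodium pyruvate, 2 mM L-glutamine and 10% FBS. They were seeded at 1 × 10⁴ cells/mL and left overnight at 37 °C in 5% CO₂. Medium was then replaced with a broad concentration range of compound diluted from DMSO (final DMSO ≤0.1%). After 96 h exposure, growth was read by MTT.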

MDA-MB-231 = experiment: Cytotoxicity against human MDA-MB-231 cells after 96 hrs by MTT assay; format: functional, cell-based; settings: MDA-MB-231, 96 h; summary of the method: as §1
DLD-1 [2] = experiment: Cytotoxicity against human DLD1 cells after 96 hrs by MTT assay; format: functional, cell-based; settings: DLD-1, 96 h; summary of the method: as §1
HeLa [3] = experiment: Cytotoxicity against human HeLa cells after 96 hrs by MTT assay; format: functional, cell-based
Summary of the method: (§2)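 Parental HeLa cells and a transfected class III β-tubulin-overexpressing variant were seeded at 1 × 10⁴ cells/mL and held overnight at 37 °C, 5% CO₂. Compounds in DMSO were diluted in complete medium over a broad range (final DMSO ≤0.1%) and exposed for 96 h. Read-out was MTT. IC50 is the mean ± standard error of at least four independent assays.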

HeLa [4] = experiment: Cytotoxicity against human HeLa cells expressing class 3 tubulin after 96 hrs by MTT assay; format: functional, cell-based; summary of the method: as §2
DLD-1 [5] = experiment: Induction of ABCG2 mRNA expression in human DLD1 cells at 1/10 IC50 to IC50 after 96 hrs by RT-PCR analysis; format: functional, cell-based
Summary of the method: (§3)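 HT29 and DLD-1 cells were seeded at 5 × 10⁵ cells/dish, incubated overnight, then treated for 96 h. Total RNA was isolated, and ABCB1 and ABCG2 mRNA were measured by quantitative RT-PCR. Fold induction is target/PPIA signal relative to the control ratio, from three independent PCR analyses. Statistics: paired two-tailed t test with two-way ANOVA and Bonferroni correction.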

DLD-1 [6] = experiment: Induction of ABCB1 mRNA expression in human DLD1 cells at 1/10 IC50 to IC50 after 96 hrs by RT-PCR analysis; format: functional, cell-based; summary of the method: as §3
HT-29 [7] = experiment: Induction of ABCG2 mRNA expression in human HT-29 cells at 1/10 IC50 to IC50 after 96 hrs by RT-PCR analysis; format: functional, cell-based; summary of the method: as §3
HT-29 [8] = experiment: Induction of ABCB1 mRNA expression in human HT-29 cells at 1/10 IC50 to IC50 after 96 hrs by RT-PCR analysis; format: functional, cell-based; summary of the method: as §3
[9] = Cytotoxicity against human A2780AD cells expressing p-gp after 96 hrs by MTT assay; format: functional, cell-based; settings: A2780 ADR
Summary of the method: (§4)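 Cells were seeded at 1 × 10⁴ cells/mL in 96-well format and incubated overnight at 37 °C in 5% CO₂. Medium was replaced with serial compound dilutions from DMSO stocks in complete medium (final DMSO ≤0.1%). Chemosensitivity was read by MTT after 96 h.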

HT-29 [10] = experiment: Cell cycle arrest in human HT-29 cells assessed as accumulation at G2/M phase at 40 nM after 48 hrs by FACS analysis; format: functional
HT-29 [11] = experiment: Cell cycle arrest in human HT-29 cells assessed as accumulation at G2/M phase at 40 nM after 24 hrs by FACS analysis; format: functional
[12] = tested on: A2780 (human ovarian carcinoma); experiment: Cytotoxicity against human A2780 cells after 96 hrs by MTT assay; settings: A2780, 96 h
A549 = experiment: Cytotoxicity against human A549 cells after 96 hrs by MTT assay in presence of fumitremorgin-C; format: functional, cell-based; summary of the method: as §4
Liver = experiment: Metabolic stability of the compound in mouse liver homogenates at 100 uM after 2 hrs; format: ADME, tissue-based; settings: tissue homogenate
HT-29 [13] = experiment: Induction of microtubule disruption in human HT-29 cells assessed as change […] cell morphology and cytoskeletal organization after 24 hrs by immunostaining; format: cell-based
Summary of the method: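 HT29 cells on glass coverslips were allowed to adhere for 24 h, then exposed to 5, 50 and 500 nM for 24 h. Cells were fixed in methanol at −20 °C for 30 min and stained with mouse anti-α-tubulin (1:500, 30 min, rt), then TRITC anti-mouse IgG (1:50, 30 min). Images were taken by confocal microscopy and compared with untreated cells.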

A2780 ADR = experiment: Effect on ABCB1 level in human A2780AD cells expressing p-gp; format: functional, cell-based

## COc1ccc(CN[C@H]2CCc3cc(OC)c(OC)c(OC)c3-c3ccc(OC)c(=O)cc32)cc1
HT-29 [1]
  IC50: 51 nM
MDA-MB-231
  IC50: 93 nM
DLD-1 [2]
  IC50: 15.7 nM

## COc1cc2c(c(OC)c1OC)-c1ccc(OC)c(=O)cc1[C@@H](NC(C)=O)CC2 [COLCHICINE]
HeLa [3]
  IC50: 8.2 nM
HeLa [4]
  IC50: 9.7 nM
DLD-1 [5]
  Activity: inactive
DLD-1 [6]
  Activity: inactive
HT-29 [7]
  Activity: Active
HT-29 [8]
  Activity: Active
[9]
  IC50: 16.8 nM
HT-29 [10]
  Activity: Active
HT-29 [11]
  Activity: Active
HT-29 [1]
  IC50: 69.2 nM
MDA-MB-231
  IC50: 37 nM
DLD-1 [2]
  IC50: 15.6 nM
[12]
  IC50: 6.7 nM

## COc1cc2c(c(OC)c1OC)-c1ccc(OC)c(=O)cc1[C@@H](NCc1cccc(F)c1F)CC2
HT-29 [1]
  IC50: 7.43 nM
MDA-MB-231
  IC50: 86 nM
DLD-1 [2]
  IC50: 4.67 nM

## COc1cc2c(c(OC)c1OC)-c1ccc(OC)c(=O)cc1[C@@H](NCc1cc(F)c(F)c(F)c1)CC2
HT-29 [1]
  IC50: 64.5 nM
MDA-MB-231
  IC50: 92.2 nM
DLD-1 [2]
  IC50: 36.2 nM

## COc1cc2c(c(OC)c1OC)-c1ccc(OC)c(=O)cc1[C@@H](NCc1ccc(I)cc1)CC2
DLD-1 [2]
  IC50: 35.9 nM

## COc1cc2c(c(OC)c1OC)-c1ccc(OC)c(=O)cc1[C@@H](NCc1cccc(F)c1)CC2
HT-29 [1]
  IC50: 63.4 nM
MDA-MB-231
  IC50: 89.1 nM
DLD-1 [2]
  IC50: 51.6 nM

## COc1cc2c(c(OC)c1OC)-c1ccc(OC)c(=O)cc1[C@@H](NCc1cc(F)cc(F)c1)CC2
HT-29 [1]
  IC50: 52 nM
MDA-MB-231
  IC50: 523 nM
DLD-1 [2]
  IC50: 35.2 nM

## CC(=O)O[C@H]1C(=O)[C@@]2(C)[C@H]([C@H](OC(=O)c3ccccc3)[C@]3(O)C[C@H](OC(=O)[C@H](O)[C@@H](NC(=O)c4ccccc4)c4ccccc4)C(C)=C1C3(C)C)[C@]1(OC(C)=O)CO[C@@H]1C[C@@H]2O [PACLITAXEL]
[9]
  IC50: > 1000 nM
[12]
  IC50: 1.1 nM

## COc1cc2c(c(OC)c1OC)-c1ccc(OC)c(=O)cc1[C@@H](NCc1ccc(F)cc1)CC2
DLD-1 [2]
  IC50: 11.4 nM

## COc1cc2c(c(OC)c1OC)-c1ccc(OC)c(=O)cc1[C@@H](NCc1ccc(Br)cc1)CC2
DLD-1 [2]
  IC50: 31.2 nM

## COc1cc2c(c(OC)c1OC)-c1ccc(OC)c(=O)cc1[C@@H](NCc1ccc(Cl)cc1)CC2
DLD-1 [2]
  IC50: 32.6 nM

## COc1cc2c(c(OC)c1OC)-c1ccc(OC)c(=O)cc1[C@@H](NCc1ccc(F)c(F)c1)CC2
HeLa [3]
  IC50: 25.3 nM
HeLa [4]
  IC50: 14.1 nM
A549
  Activity: Active
DLD-1 [5]
  Activity: inactive
DLD-1 [6]
  Activity: inactive
HT-29 [7]
  Activity: Active
HT-29 [8]
  Activity: Active
[9]
  IC50: 17.2 nM
Liver
  Stability: Stable
HT-29 [13]
  Activity: Dose-dependent effect
HT-29 [10]
  Activity: 91.2%
HT-29 [11]
  Activity: 92.5%
HT-29 [1]
  IC50: 4.3 nM
MDA-MB-231
  IC50: 16 nM
DLD-1 [2]
  IC50: 1.61 nM
A2780 ADR
  Activity: inactive
[12]
  IC50: 18.8 nM

Source: ChEMBL document CHEMBL2176948 (J Med Chem, 2012)
